Assay [1] concerns the target T1, full length Vav3 wild-type in LNCaP cells (Homo sapiens, UniProt Q9UKW4).
T1 sequence (Q9UKW4 1-847): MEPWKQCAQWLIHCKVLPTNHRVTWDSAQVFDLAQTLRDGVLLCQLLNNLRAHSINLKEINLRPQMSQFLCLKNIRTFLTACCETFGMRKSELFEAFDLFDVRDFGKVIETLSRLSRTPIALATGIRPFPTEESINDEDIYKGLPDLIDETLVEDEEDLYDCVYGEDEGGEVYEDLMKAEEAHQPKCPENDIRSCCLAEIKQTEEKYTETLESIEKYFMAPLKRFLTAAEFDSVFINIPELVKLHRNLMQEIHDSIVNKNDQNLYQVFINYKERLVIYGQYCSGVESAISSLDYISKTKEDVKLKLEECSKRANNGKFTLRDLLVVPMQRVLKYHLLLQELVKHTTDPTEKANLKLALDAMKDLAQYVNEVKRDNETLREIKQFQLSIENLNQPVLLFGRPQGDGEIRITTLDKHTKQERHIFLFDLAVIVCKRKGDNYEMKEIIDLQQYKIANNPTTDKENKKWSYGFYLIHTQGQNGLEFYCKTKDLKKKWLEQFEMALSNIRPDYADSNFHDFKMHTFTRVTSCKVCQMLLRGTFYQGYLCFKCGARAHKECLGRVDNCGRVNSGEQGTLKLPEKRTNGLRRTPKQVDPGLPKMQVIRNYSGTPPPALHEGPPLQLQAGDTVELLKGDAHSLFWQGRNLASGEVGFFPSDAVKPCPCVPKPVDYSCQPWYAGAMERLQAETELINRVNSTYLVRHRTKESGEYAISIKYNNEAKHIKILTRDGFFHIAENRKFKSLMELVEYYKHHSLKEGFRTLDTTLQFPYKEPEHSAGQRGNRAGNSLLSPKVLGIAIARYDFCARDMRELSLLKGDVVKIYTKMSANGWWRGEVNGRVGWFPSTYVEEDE
Kind of assay: Membrane translocation of GFP-tagged protein, confocal microscopy. As to conditions: 10 μM PMA. Format: cell-based. The essentials: (§1)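 LNCaP cells (passage 3–20) grown in RPMI 1640 with 10% FBS and 2 mM L-glutamine at 37°C, transfected with GFP constructs at 75% confluency; PMA added 24 h later. Confocal imaging with 488 nm excitation and 535–553 nm emission. Membrane/cytoplasm mean-intensity ratio from 3 membrane and 3 cytoplasm regions (~5 μm²) at 0, 5, 10, 30, 45 min (120 min where indicated). Mean ± SEM, ≥3 cells in each of ≥3 independent experiments; Student's t-test.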

A further assay addresses T2, Vav3 CaWT in LNCaP cells (Homo sapiens, UniProt Q9UKW4).
T2 sequence (Q9UKW4 177-847 limits assumed): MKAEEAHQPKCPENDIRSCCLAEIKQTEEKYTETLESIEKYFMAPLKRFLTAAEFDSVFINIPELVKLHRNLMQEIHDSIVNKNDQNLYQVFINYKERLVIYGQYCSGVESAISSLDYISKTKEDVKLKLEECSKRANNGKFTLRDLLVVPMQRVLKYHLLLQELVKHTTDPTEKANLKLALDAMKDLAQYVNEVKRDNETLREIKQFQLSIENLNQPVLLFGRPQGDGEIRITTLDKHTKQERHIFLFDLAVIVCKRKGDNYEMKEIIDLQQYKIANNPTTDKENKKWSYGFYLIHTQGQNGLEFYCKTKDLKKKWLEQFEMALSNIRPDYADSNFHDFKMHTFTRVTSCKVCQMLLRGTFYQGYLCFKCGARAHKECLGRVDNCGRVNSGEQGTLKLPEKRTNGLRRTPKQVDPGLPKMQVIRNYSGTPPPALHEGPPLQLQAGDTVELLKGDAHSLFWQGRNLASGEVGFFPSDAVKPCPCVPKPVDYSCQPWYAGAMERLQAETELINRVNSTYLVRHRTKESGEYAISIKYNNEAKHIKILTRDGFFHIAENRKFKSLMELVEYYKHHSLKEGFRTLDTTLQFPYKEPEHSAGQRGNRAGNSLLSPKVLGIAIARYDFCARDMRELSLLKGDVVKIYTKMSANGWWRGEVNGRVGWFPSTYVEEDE
Described as above. As to conditions: 10 μM PMA. Format: cell-based. The essentials: as §1

The next assay has as its target T3, Vav3 5X in LNCaP cells (Homo sapiens, UniProt Q9UKW4, R523S/T522M/T537L/V524P/Y539K).
T3 sequence (Q9UKW4 1-847 T522M/R523S/V524P/T537L/Y539K): T1 sequence (Q9UKW4 1-847) with T522M, R523S, V524P, T537L, Y539K
The assay is described as above. Format: cell-based. As to conditions: 10 μM PMA. The essentials:
as §1

Assay [2] deals with T4, Vav2 C1 5X (D9M/K10S/T11P/T24L/Y26K) (Homo sapiens, UniProt P52735, D532M/K533S/T534P/T547L/Y549K).
T4 sequence (P52735 523-572 D532M/K533S/T534P/T547L/Y549K): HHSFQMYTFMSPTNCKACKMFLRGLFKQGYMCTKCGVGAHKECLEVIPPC
Nature of the assay: [3H]PDBu binding, polyethylene glycol precipitation assay. A digest of the protocol:
(§2)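 GST-fused C1 domain, cloned into pGEX-5x-1 and expressed in BL21 cells. Cultures grown in LB at 37°C to OD 0.5, induced with 0.5 mM IPTG, then grown 4 h at 37°C. Cells lysed with bacterial extraction reagent; protein purified and eluted on a GST spin column. Kd for [3H]PDBu determined by polyethylene glycol precipitation. Values are mean ± SEM of three experiments.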

A further assay has as its target T5, Vav3 C1 2X (T24L/Y26K) (Homo sapiens, UniProt Q9UKW4, T537L/Y539K).
T5 sequence (Q9UKW4 513-562 T537L/Y539K): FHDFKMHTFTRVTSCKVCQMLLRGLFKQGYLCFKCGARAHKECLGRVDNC
The assay is described as above. A digest of the protocol:
as §2

Assay [3] addresses T6, Vav3 C1 3X (T9M/R10S/V11P) (Homo sapiens, UniProt Q9UKW4, R523S/T522M/V524P).
T6 sequence (Q9UKW4 513-562 T522M/R523S/V524P): T5 sequence (Q9UKW4 513-562 T537L/Y539K) with T10M, R11S, V12P, L25T, K27Y
Kind of assay: [3H]PDBu binding, polyethylene glycol precipitation assay. The essentials:
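GST-fused C1 domain, cloned into pGEX-5x-1 and expressed in BL21 cells. Cultures grown in LB at 37°C to OD 0.5, induced with 0.5 mM IPTG, then grown 4 h at 37°C. Cells lysed with bacterial extraction reagent; protein purified and eluted on a GST spin column. Kd for [3H]PDBu determined by polyethylene glycol precipitation. Values are mean ± SEM of two replicates.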

Assay [4] has as its target T7, Vav3 C1 5X (T9M/R10S/V11P/T24L/Y26K) (Homo sapiens, UniProt Q9UKW4, R523S/T522M/T537L/V524P/Y539K).
T7 sequence (Q9UKW4 513-562 T522M/R523S/V524P/T537L/Y539K): T5 sequence (Q9UKW4 513-562 T537L/Y539K) with T10M, R11S, V12P
Kind of assay: [3H]PDBu binding, polyethylene glycol precipitation assay. The essentials:
as §2

For the next assay, the target named is Vav1 C1 WT. As to conditions: GST-tagged C1 domain; NA, no activity; ref [17]; cited from earlier work.
The target in a further assay is Vav1 C1 2X (T24L/Y26K). As to conditions: GST-tagged C1 domain; NA, no activity; ref [17]; cited from earlier work.
Assay [5] deals with Vav1 C1 3X (E9M/E10S/T11P). As to conditions: ref [17], cited from earlier work.
Assay [6] has as its target Vav1 C1 5X (E9M/E10S/T11P/T24L/Y26K). The note with it: ref [17], cited from earlier work.
The test system of assay [7] is C1 domain of PKCδ with the corresponding residues in the Vav1 C1 domain. The note with it: five amino acids replaced; ref [17]; cited from earlier work.
[8] abbreviates: GST-tagged C1 domain, mean ± SEM of triplicate experiments.

Results on two compounds are retold here after publication PMC5651187 (Cellular signalling, 2017).

Structures are written as SMILES. Changes are numbered by the printed parent chain.

For the compound `CCCCCCCCCCCCCC(=O)O[C@@H]1[C@@H](C)[C@@]2(O)[C@@H](C=C(CO)C[C@]3(O)C(=O)C(C)=C[C@@H]23)[C@@H]2C(C)(C)[C@]12OC(C)=O` [PMA, phorbol 12-myristate 13-acetate], the “membrane translocation in response to phorbol ester” value in assay [1] is recorded as “neither the wild-type Vav3 nor the Vav3 CaWT translocated”; on Vav3 CaWT in LNCaP cells, “neither the wild-type Vav3 nor the Vav3 CaWT translocated”; at Vav3 5X in LNCaP cells, “became visible after 10 min but became more evident after 2 h”.

As usually defined, the Kd is the free concentration of one partner at which half of the binding sites on the other are occupied at equilibrium, for simple one-to-one binding. Turning to `CCCC(=O)O[C@@H]1[C@@H](C)[C@@]2(O)[C@@H](C=C(CO)C[C@]3(O)C(=O)C(C)=C[C@@H]23)[C@@H]2C(C)(C)[C@]12OC(=O)CCC` [PDBu, Phorbol 12,13-dibutyrate], the “Relative to PKCδ C1b” value in assay [2] is on record as 3370 ×; at Vav3 C1 2X (T24L/Y26K) it was 938 ×; in [3] it was 4380 ×; in [4], 23.5×; in assay [5], 38,000 ×; in [6] it was 5.4×. Further, the Kd is 650.7 ± 2.6 nM in [2] (setting [8]); 188 ± 35 nM on Vav3 C1 2X (T24L/Y26K) (setting [8]); 840 ± 120 nM in [3] (GST-tagged C1 domain, mean ± SEM, only 2 replicates); 4.7 ± 0.8 nM in assay [4] (setting [8]); “no detectable binding” at Vav1 C1 WT; “did not restore phorbol ester binding” on Vav1 C1 2X (T24L/Y26K). In addition, the Kd in assay [5] (GST-tagged C1 domain) is 7330 ± 490 nM; in [6] (GST-tagged C1 domain), 1.05 ± 0.14 nM. The PDBu binding affinity result in [7] is “abolished detectable PDBu binding affinity”.
